Screening results deposited in PubChem BioAssay by Broad Institute.
Compounds with a hit are over-represented: about 2.7% of the library has one in this group of screens.
S100A4 MyoIIA: inhibitors of human S100A4 binding to myosin IIA peptide; P26447; inhibition, % at 10.7 µM; 360,000 tested, 0.14% active; AID 652163; S100A4/TAMRA-MyoIIA peptide fluorescence polarization;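 active = mean inhibition of at least 70% across replicates, with every replicate also reaching that level; inconclusive = mean inhibition reaches 70% but some replicates fall short; inactive = mean inhibition below 70%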
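Material: S100A4 monomer protein / Buffer or medium: 50 mM HEPES pH 7.2, 10 mM CaCl2, 100 mM KCl / Times: 5 min incubation before reading / Benchmarks: neutral control DMSO, positive control TFP / Reagent: labelled myosin peptide probe, 5 nM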
Env fusion inh: inhibitors of HIV Env-mediated cell fusion; HeLa-JRFL Env/CEM21 cell fusion, luciferase; inhibition, % at 12.3 µM; 360,000 tested, 1.1% active;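 active = mean replicate inhibition score of at least 50 and every replicate individually at or above 50; inconclusive = only one of the two criteria met; inactive = mean below 50 and not all replicates reaching 50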
E-selectin induc: E-selectin induction on HUVECs; AID 686992; 260,000 tested, 0.37% active; activation, % at 7.58 µM; HUVEC E-selectin immunofluorescence imaging; normalized: neutral wells 0, TNF-alpha wells 100;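 active = mean E-selectin-positive cell signal at least 10% of the positive control, reached in at least 60% of replicates, without over 20% cell loss; inconclusive = no rule given, readout overlaps actives, possibly toxicity-flagged; inactive = the rest, including those meeting only one limit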
Target sequence (P16581 whole entry, looked up): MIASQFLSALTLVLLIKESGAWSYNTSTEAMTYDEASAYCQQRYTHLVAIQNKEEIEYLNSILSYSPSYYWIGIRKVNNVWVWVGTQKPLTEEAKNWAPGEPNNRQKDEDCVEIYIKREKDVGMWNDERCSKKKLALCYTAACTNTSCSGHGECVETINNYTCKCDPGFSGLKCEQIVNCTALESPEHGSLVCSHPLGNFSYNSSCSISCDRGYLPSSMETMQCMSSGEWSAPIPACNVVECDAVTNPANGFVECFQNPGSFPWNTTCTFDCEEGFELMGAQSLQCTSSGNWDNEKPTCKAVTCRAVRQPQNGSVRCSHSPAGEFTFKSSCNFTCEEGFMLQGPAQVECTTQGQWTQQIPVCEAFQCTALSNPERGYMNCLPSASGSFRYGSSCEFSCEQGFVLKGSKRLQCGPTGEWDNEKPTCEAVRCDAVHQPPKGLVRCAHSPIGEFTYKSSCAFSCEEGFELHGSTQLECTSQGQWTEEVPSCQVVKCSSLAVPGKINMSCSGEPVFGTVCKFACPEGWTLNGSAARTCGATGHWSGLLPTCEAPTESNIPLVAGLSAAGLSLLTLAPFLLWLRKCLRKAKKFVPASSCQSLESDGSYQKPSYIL
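System: HUVEC / Compound: single concentration / Signal: immunofluorescence imaging / Read-out: percent E-selectin-positive cells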
FGF22 binding: binders of recombinant human FGF22 by thermal shift | Q9HCT0 | SYPRO orange fluorescence; percent of sucrose octasulfate shift, DMSO zero | activity (Tm shift, normalised), % at 9.99 µM | 340,000 tested, 1.5% active;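 active = mean Tm shift, scaled 0 neutral to 100 positive control, at about 1.3% or above, every replicate too, limit read from the data; inconclusive = no clear call, values can overlap the other calls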
F508del corr: correctors of CFTR F508del function in bronchial epithelial cells. activity (quench increase), % at 7.58 µM. 350,000 tested, 0.36% active. CFBE cells, YFP halide quenching; stimulated with forskolin plus potentiator P3; % fluorescence drop versus neutral controls;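 active = mean added fluorescence quench of at least 8% versus neutral control, with both replicates also reaching 8%; inconclusive = only one of the mean or replicate conditions met; inactive = mean below 8% and not both replicates reaching 8%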;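 note: cells transiently co-express mutant CFTR-F508del with the halide-sensitive YFP; corrector assay measuring rescue of mutant channel to the surface after 24 h compound exposure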
Hits are given with their value; . = inactive; ? = inconclusive; / = not tested or not shown; ! = not confirmed by another sample.

SMILES	S100A4 MyoIIA	Env fusion inh	E-selectin induc	FGF22 binding	F508del corr
Cc1cc(O)c(C(C)C)cc1C1(c2cc(C(C)C)c(O)cc2C)OC(=O)c2ccccc21	.	67.6	.	.	.
N#Cc1ccccc1NC(=O)CN1CCN(Cc2ccccc2)CC1	.	.	/	.	.
C[C@@H]1CN([C@H](C)CO)C(=O)c2cc(N(C)C)ccc2O[C@@H](C)CCCCO[C@H]1CN(C)S(=O)(=O)c1cn(C)cn1	.	.	.	/	.
CCOc1ccc(N(C(C)C(=O)Nc2cccnc2)S(C)(=O)=O)cc1 (configuration not stated)	.	.	/	43	.
N#C/C(=C/c1ccc(Sc2nc3ccccc3[nH]2)o1)c1ccccc1F	/	73	/	/	/
Cn1c(NCCCN2CCOCC2)nc2c1c(=O)n(Cc1ccc(Cl)cc1Cl)c(=O)n2C	/	63	/	/	/
CC1=C(n2ccnc2)CCC1=O	/	.	.	/	.
COc1cc(CSc2nnnn2-c2ccc(C)cc2)cc(OC)c1OC	/	95	/	/	/
C[C@H]1CN([C@@H](C)CO)C(=O)c2cccc(NC(=O)c3cnccn3)c2O[C@@H]1CN(C)Cc1ccc2c(c1)OCO2	.	.	.	.	.
O=C(NC(=S)NCCCN1CCOCC1)c1ccc([N+](=O)[O-])cc1	.	.	/	43.3	.
COc1ccccc1C/C(N)=N/OC(=O)COc1cc(C)cc(C)c1C	.	.	/	43	.
CC(C)NC(=O)Nc1ccc2c(c1)C(=O)N([C@H](C)CO)C[C@H](C)[C@@H](CN(C)Cc1ccc(C(F)(F)F)cc1)O2	.	/	.	.	.
Cc1ccc(S(=O)(=O)NNC(=O)C23CCC(CC2)C3)cc1	.	/	.	42.9	.
CCOc1ccc(N(C(C)C(=O)NC(C)CC)S(C)(=O)=O)cc1 (configuration not stated)	/	.	/	/	/
N#Cc1ccc(S(=O)(=O)N2CCCN(c3nc4ccc(Cl)cc4s3)CC2)cc1	.	55	.	.	.
COc1ccc(-c2csc(C(C)(NC(C)=O)c3ccc(OC)cc3)n2)cc1 (configuration not stated)	.	.	.	.	.
COc1ccc(CNC(=O)C[C@H]2C[C@H]3c4cc(NS(=O)(=O)c5ccc(F)cc5)ccc4O[C@H]3[C@@H](CO)O2)cc1	.	/	.	.	.
Cc1ccc(C(OCC(O)CN2CCCCC2)c2ccccc2)cc1 (configuration not stated)	.	.	.	.	.
Cc1cc(C(=O)N2CCCC(C(=O)c3ccc(Cl)cc3C)C2)no1 (configuration not stated)	.	61	.	.	.
CON(C)c1nc(OCCNC(=O)OCc2ccc(Cl)cc2C)nc(N(C)C)n1	/	150	.	/	/
CNC(=O)C[C@H]1CC[C@@H]2[C@@H](COc3ccc(NC(=O)c4cccc(F)c4)cc3C(=O)N2C)O1	?	.	.	.	.
CC1=CC(C)C(=O)N(CCN2CCOCC2)C(C)=C1 (configuration not stated)	.	/	.	43	.
COc1cc(C2NCC(c3ccc(Cl)cc3Cl)c3c2[nH]c2ccccc32)cc(OC)c1OC (configuration not stated)	.	/	/	.	.
C=CCNC(=O)COC(=O)c1cc(S(=O)(=O)N2CCCCC2)ccc1Cl	.	.	.	43	.
COc1ccccc1NC(=S)NCCc1ccc(S(N)(=O)=O)cc1	.	.	/	46	.
SMILES	S100A4 MyoIIA	Env fusion inh	E-selectin induc	FGF22 binding	F508del corr
C/C=C/c1ccc2c(c1)O[C@@H](CN(C)C(=O)Nc1cccc(F)c1)[C@H](C)CN([C@H](C)CO)S2(=O)=O	.	/	.	.	8.5
COc1cc(OC)cc(C(=O)NC(c2ccccc2)c2ccccc2)c1	.	.	/	.	.
Cc1noc(C)c1S(=O)(=O)Nc1ccc2c(c1)CC(=O)N([C@@H](C)CO)C[C@@H](C)[C@H](CN(C)CC1CC1)O2	.	.	.	.	.
Cc1nc2ncnn2c(N2CCN(c3cccc(C(F)(F)F)c3)CC2)c1C	/	60.1	/	/	/
CO[C@@H]1CN(C)C(=O)c2cc(NC(C)=O)ccc2OC[C@H](C)N(Cc2cncnc2)C[C@H]1C	75.6	/	.	/	.
Cc1ccc(S(=O)(=O)N(C)C[C@@H]2Oc3c(NC(=O)Nc4ccc5c(c4)OCO5)cccc3C(=O)N([C@@H](C)CO)C[C@H]2C)cc1	.	.	.	.	.
O=C(NCc1ccco1)C1CCCN1C(=O)Nc1ccc(Cl)cc1 (configuration not stated)	.	.	/	.	.
O=C(NCC[C@H]1CC[C@@H](NC(=O)C2CC2)[C@H](CO)O1)Nc1ccc(Cl)cc1	.	.	.	.	.
O=S(=O)(c1ccc(-c2ccccc2)cc1)N1CCOCC1	/	.	/	/	/
CC1=CC(C)(C)N2C(=O)C3(NCCc4c3[nH]c3ccccc43)c3cc(C)cc1c32 (configuration not stated)	.	.	.	.	.
C=CCn1c(=O)/c(=C\c2ccccn2)s/c1=C(/C#N)C(=O)NCC1CCCO1 (configuration not stated)	.	.	/	43	/
CCCCCc1ccc(-c2cn(CCCOCc3ccccc3)nn2)cc1	.	/	.	4.2	.
O=C(CNS(=O)(=O)c1ccccc1)N/N=C/c1ccc(O)cc1	.	.	.	43	.
N#Cc1ccc(-c2ccc3c(c2)[C@H]2[C@H](CCN2C(=O)C2CC2)[C@@H](CO)N3)cc1	.	/	.	.	.
C=CCn1c(=O)/c(=C/c2ccc(C)o2)s/c1=C(/C#N)C(=O)c1ccccc1	/	.	/	/	/
COc1ccc(Cl)cc1NC(=O)CN(C)CC(=O)Nc1cc(OC)c(OC)c(OC)c1	.	.	.	.	13
C[C@@H]1CCCCO[C@H](CN(C)S(=O)(=O)c2ccc(Cl)cc2)[C@@H](C)CN([C@@H](C)CO)C(=O)c2cc(NC(=O)CCC(F)(F)F)ccc2O1	.	.	.	.	.
COc1ccc(/C=N/OCC(=O)NC(c2ccccc2)c2ccccc2)cc1OC	.	62.0	.	.	/
CCOc1ccc2nc(NC(=O)CSc3ccc(Cl)cc3)sc2c1	/	.	.	/	/
Cc1cccc(NC(=O)c2cccc(C(=O)Nc3cccc(C)c3)c2)c1	.	.	.	2.0	.
Cc1ccccc1NCC(=O)N/N=C\c1ccc2c(c1)OCO2	.	.	/	44	.
COc1ccc(/C=C/C2=NN(Cc3ccccc3)C(=O)CC2)cc1	.	.	.	43.1	.
Cc1ccc(-c2cnc3c(c2)C(=O)N([C@@H](C)CO)C[C@H](C)[C@H](CN(C)CC2CCOCC2)O3)cc1	.	.	.	.	.
Cc1csc2ncnc(NNC(=O)c3ccc(Cl)cc3)c12	.	65.7	/	.	.
FC(F)Oc1ccc(NC(=S)N2CCN(Cc3ccccc3)CC2)cc1	.	.	/	44	.
C[C@H]1CN([C@@H](C)CO)C(=O)c2cc(NC(=O)CCCCCC(=O)Nc3ccccc3N)ccc2O[C@H]1CN(C)CC1CCCCC1	.	/	.	.	.
CC(C)CC#Cc1ccc([C@H]2[C@H](CO)N3C(=O)CN(C(=O)Nc4ccc(F)cc4)C[C@@H]23)cc1	.	/	.	/	.
COc1ccc2[nH]c(=O)c(CN(Cc3cccs3)Cc3nnnn3Cc3ccccc3)cc2c1	/	98.2	/	/	/
O=[N+]([O-])c1ccc(NC(c2ccccc2)c2ccc3cccnc3c2O)cc1 (configuration not stated)	.	61.8	/	.	.
C/C=C/c1ccc2c(c1)O[C@H](CN(C)C(=O)Nc1ccc(C(F)(F)F)cc1)[C@@H](C)CN([C@@H](C)CO)S2(=O)=O	.	.	.	.	.
